Results on 1 compound are retold here after paper PMC7024744 (Journal of Pesticide Science, 2020).

Assay [1] has as its system B. cinerea. The assay can be described thus: fungicidal activity in vitro, mycelium growth rate method. The format is cell-based. As to conditions: Botrytis cinerea, read-out: Antifungal activity in vitro, inhibition, B. cinerea. In short, it runs like this: (§1)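 Mycelium growth rate method. Test compounds were dissolved in acetone as a 100 mg/L stock and tested at 50 mg/L. Boscalid served as positive control and acetone as negative control. Plates were incubated at 25°C. Inhibition (%) was calculated from the average mycelial diameter (mm) with compound versus the negative-control diameter.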

Assay [2] has as its system V. mali. The assay is described as above. The format is cell-based. Particulars: Cytospora mali, read-out: Antifungal activity in vitro, inhibition, V. mali. An outline of the steps: as §1
The target in assay [3] is porcine SDH (Sus scrofa, UniProt A5GZW8+D0VWV4+Q007T0+Q0QF01). Put plainly: SDH enzymatic inhibition assay. The format is biochemical, swine. In short, it runs like this:
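Porcine SDH quantified by double-antibody sandwich ELISA. Plates were coated with purified porcine SDH antibody, then monoclonal antibody and HRP-labelled SDH antibody were added. After washing, TMB substrate was added, followed by acid. OD was read at 450 nm. SDH activity concentration was taken from a standard curve of standard-substance concentration against OD and corrected for sample dilution.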

Chain of porcine SDH (Q0QF01 43-664): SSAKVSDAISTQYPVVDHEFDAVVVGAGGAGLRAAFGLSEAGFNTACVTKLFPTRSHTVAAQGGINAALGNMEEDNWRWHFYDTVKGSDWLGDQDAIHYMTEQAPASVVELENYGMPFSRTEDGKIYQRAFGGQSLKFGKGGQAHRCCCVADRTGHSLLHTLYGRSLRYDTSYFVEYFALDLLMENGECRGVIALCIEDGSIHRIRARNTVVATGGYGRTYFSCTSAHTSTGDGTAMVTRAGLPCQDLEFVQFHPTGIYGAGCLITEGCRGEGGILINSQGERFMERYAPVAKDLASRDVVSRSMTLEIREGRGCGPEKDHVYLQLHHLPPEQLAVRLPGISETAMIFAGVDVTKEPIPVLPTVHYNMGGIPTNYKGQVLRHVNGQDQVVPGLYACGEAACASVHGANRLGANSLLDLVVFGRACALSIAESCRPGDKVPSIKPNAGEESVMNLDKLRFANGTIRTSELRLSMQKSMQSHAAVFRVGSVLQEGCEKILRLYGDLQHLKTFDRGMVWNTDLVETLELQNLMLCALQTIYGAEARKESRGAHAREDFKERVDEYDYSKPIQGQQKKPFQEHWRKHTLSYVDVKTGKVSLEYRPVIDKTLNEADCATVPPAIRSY
Chain of porcine SDH (Q007T0 29-280): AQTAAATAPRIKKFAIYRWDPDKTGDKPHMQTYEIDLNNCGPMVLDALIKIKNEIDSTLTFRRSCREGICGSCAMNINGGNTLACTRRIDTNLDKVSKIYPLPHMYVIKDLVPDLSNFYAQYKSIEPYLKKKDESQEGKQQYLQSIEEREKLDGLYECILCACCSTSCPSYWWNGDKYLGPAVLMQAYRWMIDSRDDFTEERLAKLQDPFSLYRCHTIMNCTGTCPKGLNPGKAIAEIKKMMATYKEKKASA
Chain of porcine SDH (D0VWV4 30-169): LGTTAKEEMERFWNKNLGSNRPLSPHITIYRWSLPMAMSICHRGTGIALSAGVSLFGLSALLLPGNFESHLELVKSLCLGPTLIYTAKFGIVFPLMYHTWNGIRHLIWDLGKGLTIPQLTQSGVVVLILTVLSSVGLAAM
Chain of porcine SDH (A5GZW8 37-159): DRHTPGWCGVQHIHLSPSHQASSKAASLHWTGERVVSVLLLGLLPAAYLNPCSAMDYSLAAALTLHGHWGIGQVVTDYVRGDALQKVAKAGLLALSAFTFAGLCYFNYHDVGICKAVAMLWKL

The term inhibition denotes the change of the read-out against control, counted positive when it falls. As a reminder, the IC50 is the concentration at which inhibition is half-maximal. Take `O=C(Nc1ccccc1-c1ccc(Cl)cc1)c1cccnc1Cl` [Boscalid]: the inhibition at 50 µg/mL in assay [1] and in assay [2] was 100% throughout. This compound came in with an IC50 in assay [3] of 1.67 µM. In assay [3] (read-out: SDH enzymatic inhibition, Inhibition (%) 0.5 µM), the inhibition at 0.5 µM was determined as 21.6%. Moreover, the inhibition at 1 µM in assay [3] (read-out: SDH enzymatic inhibition, Inhibition (%) 1 µM) is 43.3%. For the same compound, the inhibition at 2 µM in assay [3] (read-out: SDH enzymatic inhibition, Inhibition (%) 2 µM) is 53.6%. Also, the inhibition at 8 µM in assay [3] (read-out: SDH enzymatic inhibition, Inhibition (%) 8 µM) was 81%.
